Vif inh: inhibitors of HIV Vif. HEK293T cells, Vif self-association by quenched fluorescence, imaging, 24 h. inhibition, % at 7.49 µM. 340,000 tested, 0.35% active. AID 602346; in the data active = inhibition above about 50%, passing the limit was not always enough
SR-BI HDL uptake: mouse SR-BI HDL lipid transfer inhibition. Q61009. inhibition, % at 12.5 µM. 320,000 tested, 0.96% active. ldlA[mSR-BI] CHO cells, DiI-HDL uptake fluorescence, 3 h;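 active = mean replicate inhibition of at least 70% and a set share of replicates each scoring 70 or more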
Target sequence (Q61009 whole entry, looked up): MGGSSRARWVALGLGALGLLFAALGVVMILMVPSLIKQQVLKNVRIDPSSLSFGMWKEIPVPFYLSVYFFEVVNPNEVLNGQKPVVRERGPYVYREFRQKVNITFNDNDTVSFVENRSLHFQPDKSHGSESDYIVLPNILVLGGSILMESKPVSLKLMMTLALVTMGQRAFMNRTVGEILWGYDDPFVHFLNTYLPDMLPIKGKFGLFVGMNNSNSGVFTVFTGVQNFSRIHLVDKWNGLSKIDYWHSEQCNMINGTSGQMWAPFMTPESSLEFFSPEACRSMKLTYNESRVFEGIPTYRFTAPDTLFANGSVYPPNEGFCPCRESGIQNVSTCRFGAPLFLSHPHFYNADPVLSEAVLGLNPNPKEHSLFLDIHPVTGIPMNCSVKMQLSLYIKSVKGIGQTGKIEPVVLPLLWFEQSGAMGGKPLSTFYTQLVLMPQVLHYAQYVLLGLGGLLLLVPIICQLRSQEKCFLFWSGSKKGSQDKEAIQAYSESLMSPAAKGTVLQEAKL
SR-BI uptake up: activators of SR-BI mediated HDL lipid uptake; 320,000 tested, 0.096% active; activation, % at 12.5 µM; CHO ldlA[mSR-BI] cells, DiI-HDL uptake fluorescence, 3 h; 100 = double the neutral-control signal;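 active = mean replicate activation of at least 60% and every replicate at or above 60%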
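Assay system: LDL receptor-deficient CHO ldlA cells overexpressing murine SR-BI / Medium: BSA-supplemented, HEPES-buffered Ham's F12, pH 7.4 / Probe or stimulus: DiI-labelled HDL at 10 µg/mL final / Timing: compound with DiI-HDL co-incubation, 3 h at 37 °C / Technique: bottom-read cell fluorescence after medium removal, ex 550/em 595 nm / Measure: HDL uptake via cellular fluorescence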
C2C12 statin: protects C2C12 myotubes from simvastatin toxicity | rescue of ATP level, % at 7.49 µM | 330,000 tested, 0.78% active | ATP luminescence, 48 h; scaled: DMSO 0, geranylgeraniol control 100;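 active = mean ATP rescue above about 67%, or every replicate alone reaching that limit, limit read from the data, passing the limit was not always enough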;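 note: myotubes were challenged with 10 µM simvastatin during compound exposure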
Each line names hits and unclear results; the compound was inactive in the other large screens. An excerpt weighted towards active compounds, which were near 1.7% of everything screened.

CC1CC(=O)c2c(cc3c(-c4c(O)cc(O)c5c(O)c6c(cc45)OC(C)CC6=O)c(O)cc(O)c3c2O)O1 (configuration not stated)	SR-BI HDL uptake 117
CC=Cc1ccc2n(c1=O)C[C@H]1[C@H](CO)[C@@H](C(=O)NCCOC)[C@@H]2N1Cc1ccccc1 (mixture of isomers)	none (no result: Vif inh, SR-BI HDL uptake, SR-BI uptake up)
CS(=O)(=O)N1CCc2cc(C(=O)Nc3ccc(Cl)cc3)ccc21	none
CCOC(=O)c1sc(=NC(=O)c2cc(OC)c(OC)c(OC)c2)n(C)c1C	SR-BI HDL uptake 74
CCOC(=O)C1CCN(C=Nc2cc(C)on2)CC1	C2C12 statin 147.2
O=C(O)/C=C/c1cccnc1	none
O=C(Nc1ccc2c(c1)[C@H]1C[C@H](CC(=O)N3CCOCC3)O[C@H](CO)[C@H]1O2)C1CCOCC1	none (no result: Vif inh, SR-BI HDL uptake, SR-BI uptake up)
C[C@H](CO)N1C[C@H](C)[C@@H](CN(C)C(=O)C2CCOCC2)Oc2ncc(-c3ccccc3F)cc2C1=O	none (no result: Vif inh, SR-BI HDL uptake, SR-BI uptake up)
C[C@@H]1CN([C@H](C)CO)C(=O)c2cc(-c3ccccc3F)cnc2O[C@H]1CN(C)C(=O)NC1CCCC1	none (no result: Vif inh, SR-BI HDL uptake, SR-BI uptake up)
COc1ncc(-c2cccc3nccn23)c(OC)n1	none (no result: SR-BI HDL uptake, SR-BI uptake up)
C[C@@H]1CN([C@H](C)CO)C(=O)c2cc(NS(=O)(=O)c3cn(C)cn3)ccc2O[C@@H]1CN(C)C(=O)Nc1ccc(F)cc1	none (no result: Vif inh, SR-BI HDL uptake, SR-BI uptake up)
CCCCNc1c(-c2ccc(OC)c(Sc3ccc(OC)cc3)c2)nc2cnccn12	Vif inh 60.7
CCNC(=O)c1c(NC(=O)C2COc3ccccc3O2)sc2c1CCCC2 (configuration not stated)	none (no result: C2C12 statin)
COc1ccc(Cn2c(CCC(=O)N3CCN(c4ccccn4)CC3)nc3ncccc3c2=O)cc1	C2C12 statin 87.6 (no result: SR-BI HDL uptake, SR-BI uptake up)
COc1ccc(CNC(=O)c2cc(C(C)=O)c[nH]2)cc1	none
COc1ccc2c(Cl)c(-c3nnc(SCC(=O)c4ccccc4)n3C)sc2c1	C2C12 statin 116
O=C(C[C@@H]1C[C@@H]2c3cc(NC(=O)Nc4ccccc4)ccc3O[C@@H]2[C@H](CO)O1)NCCN1CCCCC1	none (no result: Vif inh, SR-BI HDL uptake, SR-BI uptake up)
CCOCc1nnc(NC(=O)c2c(-c3ccccc3)noc2C)s1	none
COc1cccc(-c2ccc3c(c2)O[C@H](CN(C)Cc2cncnc2)[C@H](C)CN([C@H](C)CO)S3(=O)=O)c1	none (no result: Vif inh, SR-BI HDL uptake, SR-BI uptake up)
O=C(O)c1ccc(S(=O)(=O)c2ccc3c(c2)C(=O)N(c2ccc(Br)cc2)C3=O)cc1	Vif inh 66.3 (no result: SR-BI HDL uptake, SR-BI uptake up)
Cc1ccc(S(=O)(=O)N2CCCSCC2)cc1	C2C12 statin 114
O=C(O)CCCCCN1C(=O)/C(=C\c2ccc(-c3ccc(Cl)cc3)o2)SC1=S	C2C12 statin 132.5
O=C(COC(=O)c1ccc(O)cc1)Nc1cc(C(F)(F)F)ccc1Cl	none (no result: C2C12 statin)
Cc1ccc(S(=O)(=O)N(C)C[C@@H]2Oc3ccc(NC(=O)Nc4cccc5ccccc45)cc3C(=O)N([C@@H](C)CO)C[C@@H]2C)cc1	none (no result: Vif inh, SR-BI HDL uptake, SR-BI uptake up)
COc1ccc(S(=O)(=O)N2CCN(Cc3cccc(Cl)c3)CC2)cc1	C2C12 statin 105
O=C(CCc1nnc2n(Cc3ccc(Cl)cc3)c(=O)c3ccccc3n12)N1CCN(c2ccccn2)CC1	none
O=C(O)CC(C(=O)Nc1ccc(Cl)cc1Cl)C1CCCO1 (configuration not stated)	none (no result: C2C12 statin)
Cc1[nH]c2ccccc2c1C1(O)C(=O)N(C(C)C)c2ccccc21 (configuration not stated)	Vif inh 57
CCC(C)Sc1ccc([C@@H]2[C@@H]3C(=O)N(C)C(=O)[C@@H]3[C@]3(C(=O)OC)CCCCN23)cc1OC (some centres not stated)	none
O=C(c1ccc(CN2CCOCC2)cc1)N1CCN(c2cccc(Cl)c2)CC1	C2C12 statin 103 (no result: SR-BI HDL uptake, SR-BI uptake up)
CCOC(=O)C1C(c2cccc(F)c2)NC(=S)NC1(O)C(F)(F)F (configuration not stated)	C2C12 statin 98
COc1cccc(C(=O)/C=C/Nc2cc(C)ccc2O)c1	SR-BI HDL uptake 92
CCC(=O)Nc1ccc2c(c1)OC[C@H](C)N(C(=O)CC1CC1)C[C@@H](C)[C@@H](OC)CN(C)C2=O	none (no result: Vif inh, SR-BI HDL uptake, SR-BI uptake up)
O=C(OCc1nc2ccccc2s1)c1cnccn1	C2C12 statin 132.1 (no result: SR-BI HDL uptake, SR-BI uptake up)
CN(CC(=O)NCCc1ccc(F)cc1)Cc1ccccc1	none (no result: SR-BI HDL uptake, SR-BI uptake up)
CCC(=O)Nc1ccc2c(c1)Cc1cc(NC(=O)CC)ccc1-2	SR-BI HDL uptake 74.0 (no result: Vif inh)
CCOc1ccccc1NC(=O)c1sc2ncn(CC(=O)N3CCOCC3)c(=O)c2c1C	SR-BI HDL uptake 71
O=C1CC(c2ccccc2)CC(O)=C1C=NCC1CCCO1 (configuration not stated)	none (no result: C2C12 statin)
COc1ccc(NC(=O)/C(C#N)=C\c2cc(C)n(-c3ccc(Oc4ccc([N+](=O)[O-])cn4)cc3)c2C)cc1	SR-BI HDL uptake 75
O=C(NCC1CCCO1)c1ccc2c(c1)N(Cc1ccc(F)cc1)CCS2 (configuration not stated)	none
N=C1C=CC(=C(c2ccc(N)cc2)c2ccc(N)cc2)C=C1	SR-BI HDL uptake 104
